Measured values: ChEMBL document CHEMBL1137378, “Antibacterial agent discovery using thymidylate synthase biolibrary screening” (J Med Chem, 2006)
Values after ≈ are worked out from the molar mass of the structure shown.

What was measured:
Vero [1] = experiment: Cytotoxicity against Vero cells measured as percent of cell growth at 6.25 mg/L relative to control by MTT assay; type: functional, Chlorocebus sabaeus
Method in brief: (§1)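 VERO cells grown in MEM with 5% heat-inactivated (56 °C, 30 min) FCS, penicillin, streptomycin and L-glutamine. Cultures were watched for 2 days and live cells counted. Cells were then exposed to increasing compound concentrations; wells with cells only served as control. After 24 h, mitochondrial dehydrogenase activity was read by MTT. Trypan blue exclusion was also run.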

Listeria monocytogenes [2] = experiment: Antibacterial activity against Listeria monocytogenes 7; type: functional
Method in brief: (§2)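 Wild-type strain panel (18 Gram-positive and Gram-negative strains). Bacteria grown in Mueller-Hinton broth at 37 °C for 24 h. Exponentially growing cultures diluted in sterile liquid medium to a final inoculum of about 1 × 10⁴ CFU/mL, then exposed to increasing compound concentrations. MIC taken as the lowest concentration with no evident bacterial growth.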

Streptococcus = experiment: Antibacterial activity against Streptococcus 42; type: functional; method in brief: as §2
Escherichia coli [3] = experiment: Antibacterial activity against Escherichia coli 292; type: functional; method in brief: as §2
Vero [4] = experiment: Cytotoxicity against Vero cells measured as percent of cell growth at 12.05 mg/L relative to control by MTT assay; type: functional, Chlorocebus sabaeus; method in brief: as §1
Listeria monocytogenes [5] = experiment: Antibacterial activity against Listeria monocytogenes 3; type: functional; method in brief: as §2
Escherichia coli [6] = experiment: Antibacterial activity against Escherichia coli 256; type: functional; method in brief: as §2
Thymidylate synthase [7] = biological target: Thymidylate synthase (Homo sapiens, UniProt P04818); experiment: Inhibition of human thymidylate synthase
Staphylococcus aureus [8] = experiment: Antibacterial activity against Staphylococcus aureus ATCC 29213; type: functional; method in brief: as §2
Thymidylate synthase [9] = biological target: T1, Thymidylate synthase (Cryptococcus neoformans var. neoformans B-3501A, UniProt P0CS13); experiment: Inhibition of Cryptococcus neoformans thymidylate synthase
T1 sequence (P0CS13 whole entry): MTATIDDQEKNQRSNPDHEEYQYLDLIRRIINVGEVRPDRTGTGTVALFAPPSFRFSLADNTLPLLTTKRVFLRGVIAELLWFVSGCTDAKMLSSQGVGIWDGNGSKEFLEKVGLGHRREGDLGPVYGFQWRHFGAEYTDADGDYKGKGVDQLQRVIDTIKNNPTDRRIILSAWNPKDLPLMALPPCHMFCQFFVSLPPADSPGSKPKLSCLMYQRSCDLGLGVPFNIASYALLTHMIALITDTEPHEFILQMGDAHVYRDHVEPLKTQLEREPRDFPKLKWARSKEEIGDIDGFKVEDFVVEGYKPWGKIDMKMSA

Vero [10] = experiment: Cytotoxicity against Vero cells measured as percent of cell growth at 1.56 mg/L relative to control by MTT assay; type: functional, Chlorocebus sabaeus; method in brief: as §1
Homo sapiens = species on record: Homo sapiens; experiment: Selectivity Index, Ki for human dihydrofolate reductase/Ki for human thymidylate synthase
Staphylococcus aureus [11] = experiment: Antibacterial activity against Staphylococcus aureus 343; type: functional; method in brief: as §2
Listeria monocytogenes [12] = experiment: Antibacterial activity against Listeria monocytogenes 8; type: functional; method in brief: as §2
[13] = Specificity Index, Ki for human thymidylate synthase/Ki for Escherichia coli thymidylate synthase
Listeria monocytogenes [14] = experiment: Antibacterial activity against Listeria monocytogenes ATCC 4428; type: functional; method in brief: as §2
[15] = system: Staphylococcus saprophyticus; experiment: Antibacterial activity against Staphylococcus saprophyticus ATCC 15305; type: functional; method in brief: as §2
Vero [16] = experiment: Cytotoxicity against Vero cells measured as percent of cell growth at 3.12 mg/L relative to control by MTT assay; type: functional, Chlorocebus sabaeus; method in brief: as §1
[17] = system: Staphylococcus haemolyticus; experiment: Antibacterial activity against Staphylococcus haemolyticus ATCC 2997; type: functional; method in brief: as §2
Dihydrofolate reductase = biological target: T2, Dihydrofolate reductase (Homo sapiens, UniProt P00374); experiment: Inhibition of human dihydrofolate reductase
T2 sequence (P00374 whole entry): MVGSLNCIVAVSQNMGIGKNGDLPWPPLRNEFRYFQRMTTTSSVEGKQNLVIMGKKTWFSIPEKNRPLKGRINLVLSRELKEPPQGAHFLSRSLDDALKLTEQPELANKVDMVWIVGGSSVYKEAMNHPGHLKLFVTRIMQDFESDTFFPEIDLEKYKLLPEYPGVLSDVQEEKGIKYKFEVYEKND
Method in brief: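 Purified human DHFR assayed spectrophotometrically at 25 °C by the fall in A340 on DHF reduction. Ki from steady-state kinetics.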

Citrobacter = experiment: Antibacterial activity against Citrobacter 224; type: functional; method in brief: as §2
Listeria monocytogenes [18] = experiment: Antibacterial activity against Listeria monocytogenes 5; type: functional; method in brief: as §2
Staphylococcus aureus [19] = experiment: Antibacterial activity against Staphylococcus aureus 341; type: functional; method in brief: as §2
Thymidylate synthase [20] = biological target: T3, Thymidylate synthase (Lactobacillus casei, UniProt P00469); experiment: Inhibition of Lactobacillus casei thymidylate synthase; design: species or system Lacticaseibacillus casei
T3 sequence (P00469 whole entry): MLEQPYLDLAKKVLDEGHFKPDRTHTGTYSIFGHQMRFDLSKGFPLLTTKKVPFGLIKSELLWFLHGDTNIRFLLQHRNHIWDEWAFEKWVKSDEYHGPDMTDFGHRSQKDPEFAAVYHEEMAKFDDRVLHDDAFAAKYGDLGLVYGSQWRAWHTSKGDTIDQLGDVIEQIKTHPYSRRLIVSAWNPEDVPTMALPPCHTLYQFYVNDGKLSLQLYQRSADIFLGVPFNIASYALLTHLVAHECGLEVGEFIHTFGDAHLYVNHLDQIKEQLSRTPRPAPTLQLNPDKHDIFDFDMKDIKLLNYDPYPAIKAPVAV

Vero [21] = experiment: Cytotoxicity against Vero cells measured as percent of cell growth at 50 mg/L relative to control by MTT assay; type: functional, Chlorocebus sabaeus; method in brief: as §1
[22] = Specificity Index, Ki for human thymidylate synthase/Ki for Cryptococcus neoformans thymidylate synthase
Method in brief: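 Specificity index is Ki of hTS divided by Ki of the pathogen TS (LcTS, EcTS or CnTS). Each enzyme was purified to >95% and assayed spectrophotometrically at 340 nm, 20 °C. Buffer was TES 50 mM pH 7.4 with MgCl2, formaldehyde, EDTA and 2-mercaptoethanol, plus dUMP 100 µM, mTHF 140 µM and enzyme 0.07 µM.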

Thymidylate synthase [23] = biological target: Thymidylate synthase (Escherichia coli, UniProt C3SWJ7); experiment: Inhibition of Escherichia coli thymidylate synthase
Staphylococcus aureus [24] = experiment: Antibacterial activity against Staphylococcus aureus K28; type: functional; method in brief: as §2
Enterococcus faecalis = experiment: Antibacterial activity against Enterococcus faecalis ATCCC29212; type: functional; method in brief: as §2
[25] = Specificity Index, Ki for human thymidylate synthase/Ki for Lactobacillus casei thymidylate synthase
Vero [26] = experiment: Cytotoxicity against Vero cells measured as percent of cell growth at 25 mg/L relative to control by MTT assay; type: functional, Chlorocebus sabaeus; method in brief: as §1
Listeria monocytogenes [27] = experiment: Antibacterial activity against Listeria monocytogenes 4; type: functional; method in brief: as §2
Listeria monocytogenes [28] = experiment: Antibacterial activity against Listeria monocytogenes 6; type: functional; method in brief: as §2

Sequence of Thymidylate synthase (Homo sapiens, UniProt P04818) (P04818 whole entry): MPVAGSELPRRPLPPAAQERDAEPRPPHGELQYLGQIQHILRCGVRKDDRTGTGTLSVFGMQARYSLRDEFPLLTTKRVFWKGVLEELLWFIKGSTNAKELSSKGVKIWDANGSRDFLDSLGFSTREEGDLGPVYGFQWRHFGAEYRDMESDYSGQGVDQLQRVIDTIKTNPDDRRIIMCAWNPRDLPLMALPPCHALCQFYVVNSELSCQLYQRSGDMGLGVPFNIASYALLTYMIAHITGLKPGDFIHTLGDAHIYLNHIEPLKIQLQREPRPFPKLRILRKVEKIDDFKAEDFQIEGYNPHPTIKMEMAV
Sequence of Thymidylate synthase (Escherichia coli, UniProt C3SWJ7) (C3SWJ7 whole entry): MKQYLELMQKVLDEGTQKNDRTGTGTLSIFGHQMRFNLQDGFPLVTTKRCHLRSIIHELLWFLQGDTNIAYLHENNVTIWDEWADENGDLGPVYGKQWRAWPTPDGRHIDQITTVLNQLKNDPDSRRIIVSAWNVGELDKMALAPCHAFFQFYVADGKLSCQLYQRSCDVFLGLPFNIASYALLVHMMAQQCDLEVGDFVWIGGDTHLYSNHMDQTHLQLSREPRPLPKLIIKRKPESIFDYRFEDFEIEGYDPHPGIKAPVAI

O=C1OC(c2ccc(O)c(Br)c2)(c2ccc(O)c(Br)c2)c2cccc3cccc1c23
Activity (Vero [1]): 100% | MIC (Listeria monocytogenes [2]): 1 µg/mL (≈ 1.9 µM) | MIC (Streptococcus): 5 µg/mL (≈ 9.5 µM) | MIC (Escherichia coli [3]): > 50 µg/mL | Activity (Vero [4]): 100% | MIC (Listeria monocytogenes [5]): 2.5 µg/mL (≈ 4.75 µM) | MIC (Escherichia coli [6]): > 50 µg/mL | Ki (Thymidylate synthase [7]): 4.7 µM | MIC (Staphylococcus aureus [8]): 5 µg/mL (≈ 9.5 µM) | Ki (Thymidylate synthase [9]): 13 µM | Activity (Vero [10]): 100% | Selectivity index (Homo sapiens): 3 | MIC (Staphylococcus aureus [11]): 5 µg/mL (≈ 9.5 µM) | MIC (Listeria monocytogenes [12]): 5 µg/mL (≈ 9.5 µM) | Ratio Ki [13]: 5 | MIC (Listeria monocytogenes [14]): 5 µg/mL (≈ 9.5 µM) | MIC [15]: 5 µg/mL (≈ 9.5 µM) | Activity (Vero [16]): 100% | MIC [17]: 5 µg/mL (≈ 9.5 µM) | Ki (Dihydrofolate reductase): 15 µM | MIC (Citrobacter): > 50 µg/mL | MIC (Listeria monocytogenes [18]): 5 µg/mL (≈ 9.5 µM) | MIC (Staphylococcus aureus [19]): 5 µg/mL (≈ 9.5 µM) | Ki (Thymidylate synthase [20]): 6.8 µM | Activity (Vero [21]): 41% | Ratio Ki [22]: 0.4 | Ki (Thymidylate synthase [23]): 0.9 µM | MIC (Staphylococcus aureus [24]): 5 µg/mL (≈ 9.5 µM) | MIC (Enterococcus faecalis): 10 µg/mL (≈ 19 µM) | Ratio Ki [25]: 1 | Activity (Vero [26]): 84% | MIC (Listeria monocytogenes [27]): 5 µg/mL (≈ 9.5 µM) | MIC (Listeria monocytogenes [28]): 5 µg/mL (≈ 9.5 µM)
